In the library only some 0.85% were active in any assay of this set; here they are far more common.
V1aR counter = V1a receptor agonism, counter-screen for OXTR agonists; P37288; CHO-V1R cells, Fluo-8 calcium fluorescence, agonist mode; 0% DMSO, 100% 3 nM vasopressin; activation, % at 3 µM; actives 0.25% (n = 320,000); AID 2797;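 active = activation above the mean activation of all tested compounds plus 3 SD, per screening run, cut at about 20% in these data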;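 also: signal is peak over basal fluorescence ratio across a 100 second FLIPR read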
TRPML3 agonist = agonists of human TRPML3 channel; Q8TDD5; HEK293 TRPML3-YFP, Fluo-8 calcium fluorescence; 100% = the carbachol control signal; activation, % at 3 µM; actives 0.29% (n = 220,000);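 active = activation above its plate's cutoff, the mean activation of the plate's test wells plus 3 SD, cut at about 12% in these data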
Target sequence (Q8TDD5 whole entry, looked up): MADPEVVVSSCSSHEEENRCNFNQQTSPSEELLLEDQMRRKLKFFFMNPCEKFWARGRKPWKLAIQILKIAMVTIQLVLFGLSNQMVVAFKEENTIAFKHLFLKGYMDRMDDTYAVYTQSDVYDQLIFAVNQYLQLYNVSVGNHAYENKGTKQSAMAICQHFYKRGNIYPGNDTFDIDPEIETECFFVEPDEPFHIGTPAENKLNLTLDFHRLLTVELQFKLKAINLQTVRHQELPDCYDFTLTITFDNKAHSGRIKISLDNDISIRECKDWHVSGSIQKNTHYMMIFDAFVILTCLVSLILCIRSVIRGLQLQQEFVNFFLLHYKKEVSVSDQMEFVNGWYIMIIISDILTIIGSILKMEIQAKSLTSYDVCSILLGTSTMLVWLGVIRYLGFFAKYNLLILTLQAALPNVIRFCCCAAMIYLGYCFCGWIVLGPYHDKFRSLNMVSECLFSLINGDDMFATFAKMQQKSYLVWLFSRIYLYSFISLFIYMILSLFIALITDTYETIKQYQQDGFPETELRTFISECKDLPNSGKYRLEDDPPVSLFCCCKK
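Test system: TRPML3-YFP stable HEK293 cells. Doses: single point at 3 µM. Incubation: dye loading 1 h 37 °C then 30 min ambient, 125 s read. Signal: Fluo-8 calcium dye fluorescence, ex 470-495, em 515-575 nm. Measure: percent activation from peak-to-basal fluorescence ratio, scaled between DMSO and carbachol.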
OXTR potentiate = human OXTR potentiation; P30559; CHO-OTR cells, Fluo-8 calcium fluorescence, potentiator mode; 0% = oxytocin EC15, 100% = EC100; activation, % at 3 µM; actives 0.061% (n = 320,000); AID 2445;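 active = activation above that plate's cutoff, the mean activation of tested compounds plus 3 SD, cut at about 6.6% in these data, passing the limit was not always enough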
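Assay system: CHO-OTR cells, human receptor / Also added: oxytocin at about EC15, sub-maximal agonist stimulus / Dosing: single dose, 3.0 µM nominal final compound concentration / Incubation: 6 min pre-incubation, 100 s read / Technique: Fluo-8 calcium dye fluorescence / Read-out: % activation vs EC15 and EC100 oxytocin / Benchmarks: EC15 oxytocin low, 75 nM oxytocin high / Replicates: singlicate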
TRPN1 ag = agonists of zebrafish TRPN1 channel; HEK293 zebrafish TRPN1-YFP, Fluo-8 calcium fluorescence; 100% = response to 87 µM carbachol; activation, % at 3 µM; actives 0.18% (n = 220,000); AID 1424;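 active = activation above its plate's cutoff, the mean activation of test wells on that plate plus 3 SD, cut at about 19% in these data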
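Control set: carbachol 87 µM as high control, DMSO as low control; system: HEK293 stable line with zebrafish TRPN1-YFP; read-out: % activation versus carbachol response; detection: intracellular calcium fluorescence with Fluo-8; doses: single test compound dose, 3 µM nominal, 0.3% DMSO; schedule: dye 1 h 37 °C plus 30 min RT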
CRFR2-BP ag = agonists of human CRF-binding protein/CRF-R2 receptor complex; activation, % at 13.2 µM; HEK293 CRF-R2/CRF-BP, calcium dye fluorescence (FLIPR); percent of saturating CRF peptide response; actives 0.46% (n = 350,000);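 active = activation of at least 50%, plus an integration ratio under a set limit after plate pattern correction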
OXTR ag = activates the human oxytocin receptor. P30559. CHO-OTR cells, Fluo-8 calcium fluorescence; normalized: DMSO 0%, oxytocin 100%. activation, % at 3 µM. actives 0.32% (n = 320,000);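 active = activation above the mean of all tested compounds plus 3 SD, cutoff set per screening run, cut at about 20% in these data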;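 also: peak over basal fluorescence ratio from a 100 s FLIPR kinetic read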
Of the large screens only hits and unclear results are named; the others gave an inactive call.

CC(=O)N/N=C/c1cc(C(C)(C)C)cc(/C=N/NC(C)=O)c1O	CRFR2-BP ag 77
Cc1c(N=C2N=C(NC(=O)c3cccs3)c3ccccc32)c(=O)n(-c2ccccc2)n1C	CRFR2-BP ag 89
N#Cc1cn(-c2ccccc2)nc1-c1ccc2c(c1)OCCO2	none
C=CCC1=C/C(=C\c2c(N)n3nc(CC(=O)N4CCCC4)sc3nc2=O)C=C(OC)C1=O	CRFR2-BP ag 71 (no result: TRPML3 agonist, TRPN1 ag)
COc1ccccc1OCC(=O)N/N=C/c1c(O)ccc2ccccc12	none (no result: TRPML3 agonist, TRPN1 ag, CRFR2-BP ag)
CCOC1=C/C(=C/c2c(N)n3nc(CC(=O)N4CCCCC4)sc3nc2=O)C=CC1=O	CRFR2-BP ag 57 (no result: TRPML3 agonist, TRPN1 ag)
Cc1cccc(C(=O)NC(=S)NNC(=O)COc2ccc(Cl)cc2)c1	CRFR2-BP ag 59 (no result: V1aR counter, OXTR potentiate, OXTR ag)
O=C(O)C(c1ccccc1)N1C(=O)/C(=C\c2ccc(-c3ccccc3Cl)o2)SC1=S (configuration not stated)	CRFR2-BP ag 91 (no result: TRPML3 agonist, TRPN1 ag)
CC1=NN(c2ccccc2)C(=O)/C1=C\C=C1\N(C)c2ccccc2C1(C)C	V1aR counter 36, OXTR ag 31
COc1ccc(C(=O)NC(=S)NNC(=O)c2cccc(C)c2)cc1	V1aR counter 95, CRFR2-BP ag 131, OXTR ag 70 (no result: TRPML3 agonist, TRPN1 ag)
O=C(NCc1ccc(OC(F)(F)F)cc1)c1cccc2c1C(=O)c1ccc(N3CCCCC3)cc1S2(=O)=O	CRFR2-BP ag 68 (no result: TRPML3 agonist, TRPN1 ag)
COc1ccc(N=C(N)SCc2ccccn2)cc1	CRFR2-BP ag 62
CC1=NN(c2ccccc2)C(=O)/C1=C\C=C1/N(C)c2ccccc2C1(C)C	V1aR counter 43, CRFR2-BP ag 52, OXTR ag 34
CCCC(=O)NC(=S)Nc1ccc(S(=O)(=O)Nc2ccc(OCC)cc2)cc1	CRFR2-BP ag 55
CC(=O)c1cc(NC(=O)c2ccc(Cl)cc2)c(=O)oc1/C=C/N(C)C	CRFR2-BP ag 79
Cc1nc(=O)c(-c2ccccc2)c(C)n1-c1ccc(O)c(C(=O)O)c1	none
O=C(O)c1ccccc1-c1c2cc(I)c(=O)c(I)c-2oc2c(I)c(O)c(I)cc12	V1aR counter 205, CRFR2-BP ag 243, OXTR ag 232 (no result: TRPML3 agonist, TRPN1 ag)
Cc1ccc(O)c(C(=O)c2cc(C#N)c(=O)n(C(C)c3ccccc3)c2)c1 (configuration not stated)	none
O=c1c2cc(Br)ccc2nc(-c2cccc(C(F)(F)F)c2)n1O	V1aR counter 61, CRFR2-BP ag 148, OXTR ag 54
CC1=CC(=C(C#N)c2nc3ccccc3s2)C=C(C)N1CC1CCCO1 (configuration not stated)	CRFR2-BP ag 64
Cc1c(N=C2N=C(NC(=O)NC(C)(C)C)c3ccccc32)c(=O)n(-c2ccccc2)n1C	none
CCCn1c(N)c(N(CCOC)C(=O)c2ccc(N(C)S(=O)(=O)c3ccc(C)cc3)cc2)c(=O)[nH]c1=O	none (no result: TRPML3 agonist, TRPN1 ag)
CC1=NN(c2ccccc2)C(=O)/C1=C/N(C)C	none
O=C(O)CNS(=O)(=O)c1cccc(Cl)c1	none
COc1cccc(C(=O)NC2CCCN(C3Cc4ccccc4C3)C2)c1OC (configuration not stated)	none (no result: TRPML3 agonist, TRPN1 ag)
Cc1ccc(NC(=O)CN2C(=O)S/C(=C/c3ccc(-c4cc(C(=O)O)ccc4C)o3)C2=O)cc1C	none
NS(=O)(=O)c1ccc(CCNC(=O)COC(=O)CCc2c[nH]c3ccccc23)cc1	CRFR2-BP ag 76 (no result: TRPML3 agonist, TRPN1 ag)
COCCn1c2nc(=O)n(-c3ccccc3)c(=O)c-2nc2ccccc21	CRFR2-BP ag 194 (no result: V1aR counter, TRPML3 agonist, OXTR potentiate, TRPN1 ag, OXTR ag)
CCCCCC(=O)N1C[C@H](n2cc(-c3ccc(F)cc3)nn2)[C@@H](O)C[C@@H]1c1ccc(C)cc1	none (no result: V1aR counter, TRPML3 agonist, OXTR potentiate, TRPN1 ag, OXTR ag)
COc1ccc(/C=C2/SC(=O)NC2=O)cc1	none
CCOc1ccc(S(=O)(=O)N2CCCC(C(=O)N3CCN(c4ccccc4)CC3)C2)cc1 (configuration not stated)	none (no result: TRPML3 agonist, TRPN1 ag)
O=C(CCl)Nc1ncc(S(=O)(=O)c2ccc([N+](=O)[O-])cc2)s1	none (no result: TRPML3 agonist, TRPN1 ag)
CC(=O)Nc1cccc(NC(=O)Cc2nc(-c3ccccc3)sc2-c2ccc(C)cc2)c1	none
O=C(CNC(=O)C1COc2ccccc2O1)N/N=C\c1ccc(Cl)cc1 (configuration not stated)	none
O=C(c1ccco1)N1CCCC(c2nc3c(nnn3Cc3ccc(Cl)cc3Cl)c(=O)[nH]2)C1 (configuration not stated)	none (no result: TRPML3 agonist, TRPN1 ag)
O=C(COC(=O)/C=C/c1ccc(F)cc1)NCC1CCCO1 (configuration not stated)	none (no result: TRPML3 agonist, TRPN1 ag)
Cc1cc(-c2ccccc2C(=O)O)on1	none
CCN(CC(=O)Nc1ccc(OC)cc1)C(=O)c1ccc(NS(=O)(=O)c2ccc(C(C)=O)cc2)cc1	none (no result: TRPML3 agonist, TRPN1 ag)
O=C(NCc1ccc(OC(F)(F)F)cc1)c1cccc2c1C(=O)c1ccc(N3CCCC3)cc1S2(=O)=O	CRFR2-BP ag 102 (no result: TRPML3 agonist, TRPN1 ag)
Cc1c(-n2cc(C(=O)c3ccccc3O)cc(C#N)c2=O)c(=O)n(-c2ccccc2)n1C	CRFR2-BP ag 139
CCOc1ccc(C(=O)Nc2cccc(-c3nc4ccccc4[nH]3)c2C)cc1[N+](=O)[O-]	none
CCC[C@@H]1C[C@@H](C(=O)NC(C(C)Cl)[C@H]2O[C@H](SC)[C@H](O)[C@@H](O)[C@H]2O)N(C)C1 (some centres not stated)	none (no result: TRPML3 agonist, TRPN1 ag)
CCOc1cc(C(c2c(C)[nH][nH]c2=O)c2c(C)[nH][nH]c2=O)ccc1OS(=O)(=O)c1ccccc1	none
Cc1cccc(C(=O)NNC(=S)NC(=O)c2ccccc2)c1	V1aR counter 108, CRFR2-BP ag 149, OXTR ag 83 (no result: TRPML3 agonist, TRPN1 ag)
Cc1sc2ncnc(N/N=C/c3cccc(O)c3)c2c1C	none
O=c1c2cc(Cl)ccc2nc(-c2ccc(Cl)c(Cl)c2)n1O	CRFR2-BP ag 135
Cc1ccc(S(=O)(=O)Oc2ccc(C(c3c(C)[nH][nH]c3=O)c3c(C)[nH][nH]c3=O)cc2)cc1	CRFR2-BP ag 126
CS(=O)(=O)N(Cc1ccccc1)c1ccc(C(=O)N2CCOCC2)cc1	CRFR2-BP ag 123
Cc1ccc(-c2sc(-c3ccccc3)nc2CC(=O)Nc2ccccc2F)cc1	CRFR2-BP ag 128
COC(=O)C(/C=N/OCc1ccc([N+](=O)[O-])cc1)NC(=O)c1cccc(Cl)c1 (configuration not stated)	V1aR counter 38, TRPN1 ag 20, OXTR ag 32
